This is an account of results in ChEMBL document CHEMBL3351355, “Structure-affinity/activity relationships of 1,4-dioxa-spiro[4.5]decane based ligands at α1 and 5-HT1A receptors” (Eur J Med Chem, 2014).

Structures are written as SMILES.

What is called Ki is a measure of affinity in units of concentration, obtained from inhibition or displacement. One may read the pKb as the negative decadic logarithm of the Kb, by convention in mol/L.

The target in assay [1] is T1, Alpha-1B adrenergic receptor (Homo sapiens, UniProt P35368).
T1 sequence (P35368 whole entry): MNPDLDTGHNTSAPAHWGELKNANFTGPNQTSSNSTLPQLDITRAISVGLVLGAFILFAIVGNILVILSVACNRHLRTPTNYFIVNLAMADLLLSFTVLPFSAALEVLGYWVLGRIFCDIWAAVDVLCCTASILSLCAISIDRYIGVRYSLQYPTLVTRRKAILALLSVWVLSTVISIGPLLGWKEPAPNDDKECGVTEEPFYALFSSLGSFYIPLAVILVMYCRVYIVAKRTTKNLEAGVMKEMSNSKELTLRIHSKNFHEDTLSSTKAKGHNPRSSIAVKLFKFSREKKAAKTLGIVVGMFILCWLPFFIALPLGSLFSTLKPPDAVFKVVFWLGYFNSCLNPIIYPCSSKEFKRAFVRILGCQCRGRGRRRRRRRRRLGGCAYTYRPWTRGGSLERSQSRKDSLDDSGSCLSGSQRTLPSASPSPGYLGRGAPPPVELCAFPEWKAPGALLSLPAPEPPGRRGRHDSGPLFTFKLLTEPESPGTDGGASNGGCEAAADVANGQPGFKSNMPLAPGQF
Description: Displacement of [3H]prazosin from human recombinant alpha1B adrenoceptor expressed in CHO cells after 30 mins by liquid scintillation counting. Format: cell-based. Summed up:
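CHO cells were stably transfected by electroporation with each human α1 subtype. Membranes (70 µg protein) were incubated in 50 mM Tris pH 7.4 with 0.1–0.4 nM [3H]prazosin and competitor (1 pM–1 µM) for 30 min at 25 °C. Nonspecific binding with 10 µM tamsulosin. Filtration and scintillation counting. pKi from 2–3 experiments in duplicate.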
For orientation: In a radioligand displacement assay an active substance lowers the binding of a labelled ligand.

Assay [2] is filed under the species Rattus norvegicus. Description: Selectivity ratio of Kb for alpha1D adrenoceptor in Wistar rat thoracic aorta to Kb for alpha1B adrenoceptor in Wistar rat spleen. The format is tissue-based.
Assay [3] is filed under the species Rattus norvegicus. Description: Selectivity ratio of Kb for alpha1B adrenoceptor in Wistar rat spleen to Kb for alpha1A adrenoceptor in Wistar rat vas deferans. The format is tissue-based.
Assay [4] deals with T2, Alpha-1A adrenergic receptor (Homo sapiens, UniProt P35348).
T2 sequence (P35348 whole entry): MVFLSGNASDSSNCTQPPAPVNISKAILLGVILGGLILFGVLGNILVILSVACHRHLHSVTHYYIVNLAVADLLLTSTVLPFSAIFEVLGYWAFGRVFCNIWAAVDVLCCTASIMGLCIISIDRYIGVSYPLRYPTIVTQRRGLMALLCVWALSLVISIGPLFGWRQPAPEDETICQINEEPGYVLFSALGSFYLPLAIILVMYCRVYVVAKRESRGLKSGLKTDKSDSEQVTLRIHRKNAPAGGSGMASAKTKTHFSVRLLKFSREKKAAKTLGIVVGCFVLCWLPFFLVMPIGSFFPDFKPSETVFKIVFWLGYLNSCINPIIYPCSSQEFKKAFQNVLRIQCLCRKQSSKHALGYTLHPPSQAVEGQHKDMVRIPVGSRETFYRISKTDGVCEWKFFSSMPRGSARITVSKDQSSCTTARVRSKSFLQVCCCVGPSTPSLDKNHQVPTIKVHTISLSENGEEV
Description: Displacement of [3H]prazosin from human recombinant alpha1A adrenoceptor expressed in CHO cells after 30 mins by liquid scintillation counting.

In assay [5] the target is T3, Alpha-1B adrenergic receptor (Rattus norvegicus) (UniProt P15823).
T3 sequence (whole entry): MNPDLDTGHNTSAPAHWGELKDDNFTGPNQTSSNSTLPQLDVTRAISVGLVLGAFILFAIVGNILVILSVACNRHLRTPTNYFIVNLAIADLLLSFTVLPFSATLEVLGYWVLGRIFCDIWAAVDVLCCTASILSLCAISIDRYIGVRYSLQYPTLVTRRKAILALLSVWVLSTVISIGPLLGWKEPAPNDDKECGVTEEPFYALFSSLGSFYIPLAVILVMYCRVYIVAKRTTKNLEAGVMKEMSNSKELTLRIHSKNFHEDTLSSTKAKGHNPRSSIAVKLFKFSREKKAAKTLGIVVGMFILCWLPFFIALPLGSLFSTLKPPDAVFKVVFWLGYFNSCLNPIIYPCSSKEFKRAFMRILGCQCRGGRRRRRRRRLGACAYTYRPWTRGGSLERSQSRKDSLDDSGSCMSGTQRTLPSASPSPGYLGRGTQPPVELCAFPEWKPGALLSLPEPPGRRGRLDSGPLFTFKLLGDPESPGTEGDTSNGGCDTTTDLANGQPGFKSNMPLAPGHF
Description: Antagonist activity at alpha1B adrenoceptor in Wistar rat spleen assessed as phenylephrine-induced contractions after 30 mins. Summed up: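 Spleen strips (bisected longitudinally) in Krebs with 4 µM propranolol, 1 g resting tension, 2 h equilibration. Cumulative phenylephrine curves recorded isometrically at 30 min intervals, the first discarded and the second used as control. Antagonist pre-equilibrated 30 min before a repeat agonist curve.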

The target of assay [6] is T4, Alpha-1A adrenergic receptor (Rattus norvegicus) (UniProt P43140).
T4 sequence (whole entry): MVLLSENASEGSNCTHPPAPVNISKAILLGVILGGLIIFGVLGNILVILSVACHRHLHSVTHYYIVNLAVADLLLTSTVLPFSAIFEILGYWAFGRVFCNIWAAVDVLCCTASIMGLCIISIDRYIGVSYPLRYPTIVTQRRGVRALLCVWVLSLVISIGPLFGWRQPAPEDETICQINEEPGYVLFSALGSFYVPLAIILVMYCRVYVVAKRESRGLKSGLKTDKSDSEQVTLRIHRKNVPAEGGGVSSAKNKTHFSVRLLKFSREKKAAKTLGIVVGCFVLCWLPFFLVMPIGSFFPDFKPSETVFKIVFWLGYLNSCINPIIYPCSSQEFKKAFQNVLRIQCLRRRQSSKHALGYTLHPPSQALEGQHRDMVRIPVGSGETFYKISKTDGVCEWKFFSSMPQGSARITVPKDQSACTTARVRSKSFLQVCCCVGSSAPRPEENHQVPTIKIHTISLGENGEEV
Description: Antagonist activity at alpha1A adrenoceptor in Wistar rat vas deferans assessed as noradrenaline-induced contractions after 30 mins.

For assay [7], the species on record is Rattus norvegicus. Description: Selectivity ratio of Kb for alpha1D adrenoceptor in Wistar rat thoracic aorta to Kb for alpha1A adrenoceptor in Wistar rat vas deferans. The format is tissue-based.

Consider `COc1ccccc1N1CCN(CC2COC3(CCN(C(=O)NC(C)(C)C)CC3)O2)CC1` (stereo unspecified), for which the figures for the Ki in assay [1] and in assay [4] were 129 nM and 12.6 nM, respectively. The Ratio is 0.13 in the assay filed under Rattus norvegicus [2], 0.61 in the assay listed under Rattus norvegicus [3] and 0.08 in the assay filed under Rattus norvegicus [7]. In addition, the negative logarithm of the Kb (pKb) in assay [5] amounted to 7.42; in assay [6], 7.63.
With `COc1ccccc1N1CCN(CC2COC3(CCN(C(=O)c4ccco4)CC3)O2)CC1` (stereo unspecified), the results for the inhibitory constant (Ki) in assay [1] and in assay [4] were 158 nM and 21.4 nM, respectively. Also, the results for the Ratio in the assay filed under Rattus norvegicus [2], in the assay listed under Rattus norvegicus [3] and in the assay filed under Rattus norvegicus [7] were 0.49, 1.82 and 0.89, respectively. The values for the pKb in assay [5] and in assay [6] were 7.69 and 7.43, respectively.
Take `COc1ccccc1N1CCN(CC2COC3(CCN(S(=O)(=O)c4cccc([N+](=O)[O-])c4)CC3)O2)CC1` (stereo unspecified): the inhibitory constant (Ki) was 69.2 nM in assay [1] and 3.02 nM in assay [4]. Besides, the Ratio in the assay listed under Rattus norvegicus [2] was found to be 0.69; in the assay listed under Rattus norvegicus [3], 1.48; in the assay filed under Rattus norvegicus [7] it was 1.02. In addition, the values for the pKb in assay [5] and in assay [6] were 8.14 and 7.97, respectively.
For the compound `COc1ccccc1N1CCN(CC2COC3(CCN(C(=O)C4CCCN4)CC3)O2)CC1` (stereo unspecified), the values for the Ki in assay [1] and in assay [4] were 158 nM and 11.7 nM, respectively. Besides, the Ratio in the assay filed under Rattus norvegicus [2] was 0.07; in the assay filed under Rattus norvegicus [3], 2.69; in the assay listed under Rattus norvegicus [7] it was 0.19. For the same compound, the pKb in assay [5] was found to be 7.86; in assay [6] it was 7.43.
For `COc1ccccc1N1CCN(CC2COC3(CCN(S(=O)(=O)c4ccc(Cl)cc4)CC3)O2)CC1` (stereo unspecified), the figures for the inhibitory constant (Ki) in assay [1] and in assay [4] were 69.2 nM and 6.46 nM, respectively. In addition, the Ratio in the assay listed under Rattus norvegicus [2] was found to be 1.02; in the assay listed under Rattus norvegicus [3], 1.32; in the assay listed under Rattus norvegicus [7] it was 1.35. In addition, the pKb stood at 7.36 in assay [5] and 7.24 in assay [6].
Turning to `COc1ccccc1N1CCN(CC2COC3(CCN(S(C)(=O)=O)CC3)O2)CC1` (stereo unspecified), the results for the inhibition constant Ki in assay [1] and in assay [4] were 363 nM and 18.6 nM, respectively. Besides, the Ratio in the assay listed under Rattus norvegicus [2] is 0.52; in the assay listed under Rattus norvegicus [3], 1.12; in the assay listed under Rattus norvegicus [7], 0.59. Further, the results for the negative-log Kb (pKb) in assay [5] and in assay [6] were 7.46 and 7.41, respectively.
On to `COc1ccccc1N1CCN(CC2COC3(CCN(C(=O)C(F)(F)F)CC3)O2)CC1` (stereo unspecified), for which the Ki in assay [1] is 1000 nM; in assay [4], over 1000 nM. Moreover, the Ratio worked out at 0.31 in the assay filed under Rattus norvegicus [2], 10.7 in the assay filed under Rattus norvegicus [3] and 3.39 in the assay listed under Rattus norvegicus [7]. The negative-log Kb (pKb) amounted to 8 in assay [5] and 6.97 in assay [6].
With `COc1ccccc1N1CCN(CC2COC3(CCN(C(=O)c4ccccc4)CC3)O2)CC1` (stereo unspecified), the Ki in assay [1] was 67.6 nM; in assay [4] it was 10.7 nM. Besides, the Ratio in the assay listed under Rattus norvegicus [2] stood at 0.18; in the assay listed under Rattus norvegicus [3] it was 3.02; in the assay listed under Rattus norvegicus [7] it was 0.55. Also, the negative logarithm of the Kb (pKb) in assay [5] stood at 8.19; in assay [6], 7.71.
